Laboratory results reported in ChEMBL document CHEMBL3244300, “Pyrimidinylpropenamides as antitumor agents. Analogues of the antibiotic sparsomycin” (1977).
Values after ≈ are worked out from the molar mass of the structure shown. Active and inactive are the calls of the source. The rule behind the calls is not given here.

Assays:
Format in all cases: functional
KB = test: Cytotoxicity against human KB cells assessed as growth inhibition; conditions: for EC50: Homo sapiens, KB, read-out: ED50 (the source's name)
Method in brief: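 KB cell culture run under standard National Cancer Institute Division of Cancer Treatment protocols. Compounds were dissolved in water or propylene glycol as vehicle, depending on the compound. ED50 is the dose that inhibits growth to 50% of control growth, in μg/ml.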

P388 [1] = test: Antitumor activity against mouse P388 cells allografted in mouse assessed as increase in life span at 400 mg/kg, ip qd administered on day 1 to day 9 relative to control; conditions: route intraperitoneal
Method in brief: (§1)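 NCI Division of Cancer Treatment standard P-388 lymphocytic leukaemia protocol in mice. Drug given intraperitoneally once daily on days 1–9, with dose in mg/kg. The vehicle was water, saline or propylene glycol depending on the compound. T/C = (mean or median survival of treated ÷ control survival) × 100.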

P388 [2] = test: Antitumor activity against mouse P388 cells allografted in mouse assessed as increase in life span at 0.3 mg/kg, ip qd administered on day 1 to day 9 relative to control; conditions: route intraperitoneal; method in brief: as §1
P388 [3] = test: Antitumor activity against mouse P388 cells allografted in mouse assessed as increase in life span at 6.25 mg/kg, ip qd administered on day 1 to day 9 relative to control; conditions: route intraperitoneal; method in brief: as §1
P388 [4] = test: Antitumor activity against mouse P388 cells allografted in mouse assessed as increase in life span at 38.4 mg/kg, ip qd administered on day 1 to day 9 relative to control; conditions: route intraperitoneal; method in brief: as §1
P388 [5] = test: Antitumor activity against mouse P388 cells allografted in mouse assessed as increase in life span at 5 mg/kg, ip qd administered on day 1 to day 9 relative to control; conditions: route intraperitoneal; method in brief: as §1
P388 [6] = test: Antitumor activity against mouse P388 cells allografted in mouse assessed as increase in life span at 100 mg/kg, ip qd administered on day 1 to day 9 relative to control; conditions: route intraperitoneal; method in brief: as §1
P388 [7] = test: Antitumor activity against mouse P388 cells allografted in mouse assessed as increase in life span at 256 mg/kg, ip qd administered on day 1 to day 9 relative to control; conditions: route intraperitoneal; method in brief: as §1
P388 [8] = test: Antitumor activity against mouse P388 cells allografted in mouse assessed as increase in life span at 40 mg/kg, ip qd administered on day 1 to day 9 relative to control; conditions: route intraperitoneal; method in brief: as §1

In the case of `Cc1[nH]c(=O)[nH]c(=O)c1/C=C/C(=O)NC(CO)CSC(C)C` (stereo not given), the EC50 (KB) is reported as over 100 µg/mL and the T/C (P388 [1]) is reported as 89%.

With `CSC[S+]([O-])C[C@H](CO)NC(=O)/C=C/c1c(C)[nH]c(=O)[nH]c1=O` (stereo not given in full) the T/C (P388 [2]) was 156% and the EC50 (KB) was 0.08 µg/mL (≈ 0.221 µM).

In the case of `CCCCCCCCCC[S+]([O-])CC(CO)NC(=O)/C=C/c1c(C)nc(O)nc1O` (racemic), the T/C (P388 [3]) is reported as 153%.

`CSCSCC(CO)NC(=O)/C=C/c1c(C)nc(O)nc1O` (racemic) [listing 1 of 2 here] was tested, and the T/C (P388 [4]) was 92%.

Compound `CCCC[S+]([O-])CC(CO)NC(=O)/C=C/c1c(C)[nH]c(=O)[nH]c1=O` (racemic) has an EC50 (KB) of 1.2 µg/mL (≈ 3.36 µM) and a T/C (P388 [5]) of 161%.

Compound `CCCCCCCCCCSCC(CO)NC(=O)/C=C/c1c(C)[nH]c(=O)[nH]c1=O` (racemic) has a T/C (P388 [6]) of 155%.

Work on `CSCC(CO)NC(=O)/C=C/c1c(C)[nH]c(=O)[nH]c1=O` (racemic) yielded a T/C (P388 [1]; 400 mg/kg) of 88%.

Compound `Cc1[nH]c(=O)[nH]c(=O)c1/C=C/C(=O)NC(CO)C[S+](C)[O-].O` (racemic) has an ED50 (KB) of 1.5 µg/mL and a T/C (P388 [7]) of 137%.

`Cc1[nH]c(=O)[nH]c(=O)c1/C=C/C(=O)NC(CO)C[S+]([O-])C[S+](C)[O-].O` (racemic) gave an EC50 (KB) of 2.4 µg/mL and a T/C (P388 [5]) of 137%.

For `CSCSCC(CO)NC(=O)/C=C/c1c(C)nc(O)nc1O` (racemic) [listing 2 of 2 here], the ED50 (KB) was “inactive”.

Compound `CSCSCC(CO)NC(=O)/C=C/c1c(C)nc(O)nc1O` (single isomer, unassigned; (+)) has an ED50 (KB) of 13 µg/mL (≈ 37.6 µM) and a T/C (P388 [1]; 400 mg/kg) of 14%.

For `CSCSCC(CO)NC(=O)/C=C/c1c(C)nc(O)nc1O` (single isomer, unassigned; (-)), the ED50 (KB) was over 100 µg/mL and the T/C (P388 [1]; 400 mg/kg) was 86%.

For `CSCC(CO)NC(=O)/C=C/c1c(C)[nH]c(=O)[nH]c1=O` (single isomer, unassigned; (-)), the EC50 (KB) was over 100 µg/mL and the T/C (P388 [1]; 400 mg/kg) was 69%.

`Cc1[nH]c(=O)[nH]c(=O)c1/C=C/C(=O)NC(CO)CSCc1ccccc1` (single isomer, unassigned; (-)) gave an EC50 (KB) of over 100 µg/mL and a T/C (P388 [1]) of 95%.

In the case of `CCCCSCC(CO)NC(=O)/C=C/c1c(C)[nH]c(=O)[nH]c1=O` (single isomer, unassigned; (-)), the EC50 (KB) is reported as 27 µg/mL (≈ 79.1 µM).

Work on `Cc1[nH]c(=O)[nH]c(=O)c1/C=C/C(=O)NC(CO)C[S+]([O-])Cc1ccccc1.O` (single isomer, unassigned; (-)) yielded an EC50 (KB) of 88 µg/mL and a T/C (P388 [1]) of 93%.

Compound `Cc1[nH]c(=O)[nH]c(=O)c1/C=C/C(=O)NC(CO)C[S+]([O-])C(C)C.O` (single isomer, unassigned; (-)) has an EC50 (KB) of over 100 µg/mL and a T/C (P388 [1]) of 113%.

In the case of `Cc1[nH]c(=O)[nH]c(=O)c1/C=C/C(=O)NC(CO)C[S+](C)[O-].O` (stereo in doubt; 10c), the ED50 (KB) is reported as over 100 µg/mL and the T/C (P388 [8]) is reported as 100%.
